Laboratory results taken from ChEMBL document CHEMBL5724801, “EUbOPEN Chemogenomics Library - Multiplex” (2024).
Where “and” joins values, the source holds several entries; their conditions need not be identical. Identical values can stand only once.

Tested on: Fibroblast
Experiment: Multiplex assay against human fibroblast
Type: toxicity, cell-based
How it was run: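 Live cells carried four stains from seeding: Hoechst33342, BioTracker Green Microtubule Cytoskeleton Dye, MitoTracker Red and Annexin V Alexa Fluor 680. They were imaged on a CQ1 microscope at 37°C and 5% CO2 after compound addition. Using CellPathfinder machine-learning gating, cells were split into Hoechst high-intensity objects or normal cells, normal cells into healthy, pyknosed or fragmented nuclei, and pyknosed cells into mitotic or apoptotic; tubulin, mitochondrial-mass and membrane-permeability phenotypes are per cents of healthy-nucleus cells.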

[1] = 12 h, 1 µM, compound concentration 1 uM
[2] = 12 h, 10 µM, compound concentration 10 uM
[3] = 24 h, 1 µM, compound concentration 1 uM
[4] = 24 h, 10 µM, compound concentration 10 uM
[5] = 48 h, 1 µM, compound concentration 1 uM
[6] = 48 h, 10 µM, compound concentration 10 uM

`CCOc1ccccc1C(=O)NCC1(N2CCN(CC)CC2)CCCCC1` was tested, and the “Population Apoptotic (%)” value [1] was 8% and 22.22%, the “Population Healthy Nuclei (%)” value [1] was 51.46% and 68.29% and the “Population Hoechst High Intensity Objects (%)” value [1] was 0%. The “Population Membrane Permeable-Phenotype (%)” value [1] was 3.41% and 2.98%, the “Population Mitochondria Different-Phenotype (%)” value [1] was 3.41% and 11.31% and the “Population Mitotic Cells (%)” value [1] was 92% and 77.78%. The “Population Normal (%)” value [1] was 100%, the “Population Pyknosed Nuclei (%)” value [1] was 29.24% and 25.61% and the “Population Tubulin-Different-Phenotype (%)” value [1] was 10.23% and 23.81%. For the same compound, the “Total Cell Count” value [1] was 171 and 246, the “Population Apoptotic (%)” value [2] was 12.35% and 12.82% and the “Population Fragmented Nuclei (%)” value [2] was 13.04% and 5.43%. For the same compound, the “Population Healthy Nuclei (%)” value [2] was 42.93% and 73.37%, the “Population Hoechst High Intensity Objects (%)” value [2] was 0% and the “Population Membrane Permeable-Phenotype (%)” value [2] was 5.06% and 9.63%. The “Population Mitochondria Different-Phenotype (%)” value [2] was 41.77% and 25.19%, the “Population Mitotic Cells (%)” value [2] was 87.65% and 87.18% and the “Population Normal (%)” value [2] was 100%. The “Population Pyknosed Nuclei (%)” value [2] was 44.02% and 21.2%, the “Population Tubulin-Different-Phenotype (%)” value [2] was 65.82% and 80.74% and the “Total Cell Count” value [2] was 184. For the same compound, the “Population Apoptotic (%)” value [3] was 15.79% and 31.25%, the “Population Fragmented Nuclei (%)” value [3] was 10.24% and 5.42% and the “Population Healthy Nuclei (%)” value [3] was 66.87% and 81.25%. For the same compound, the “Population Hoechst High Intensity Objects (%)” value [3] was 0%, the “Population Membrane Permeable-Phenotype (%)” value [3] was 1.8% and 4.1% and the “Population Mitochondria Different-Phenotype (%)” value [3] was 4.5% and 8.72%. For the same compound, the “Population Mitotic Cells (%)” value [3] was 84.21% and 68.75%, the “Population Normal (%)” value [3] was 100% and the “Population Pyknosed Nuclei (%)” value [3] was 22.89% and 13.33%. For the same compound, the “Population Tubulin-Different-Phenotype (%)” value [3] was 12.61% and 24.1%, the “Total Cell Count” value [3] was 166 and 240 and the “Population Apoptotic (%)” value [4] was 12.5% and 5.13%. For the same compound, the “Population Fragmented Nuclei (%)” value [4] was 13.66% and 11.26%, the “Population Healthy Nuclei (%)” value [4] was 62.93% and 71.17% and the “Population Hoechst High Intensity Objects (%)” value [4] was 0%. For the same compound, the “Population Membrane Permeable-Phenotype (%)” value [4] was 3.1% and 5.06%, the “Population Mitochondria Different-Phenotype (%)” value [4] was 45.74% and 22.78% and the “Population Mitotic Cells (%)” value [4] was 87.5% and 94.87%. For the same compound, the “Population Normal (%)” value [4] was 100%, the “Population Pyknosed Nuclei (%)” value [4] was 23.41% and 17.57% and the “Population Tubulin-Different-Phenotype (%)” value [4] was 68.22% and 84.81%. For the same compound, the “Total Cell Count” value [4] was 205 and 222, the “Population Apoptotic (%)” value [5] was 21.43% and 23.08% and the “Population Fragmented Nuclei (%)” value [5] was 13.04% and 10.42%. The “Population Healthy Nuclei (%)” value [5] was 79.35% and 84.17%, the “Population Hoechst High Intensity Objects (%)” value [5] was 0% and the “Population Membrane Permeable-Phenotype (%)” value [5] was 0.68% and 0.5%. For the same compound, the “Population Mitotic Cells (%)” value [5] was 78.57% and 76.92%, the “Population Normal (%)” value [5] was 100% and the “Population Pyknosed Nuclei (%)” value [5] was 7.61% and 5.42%. The “Population Tubulin-Different-Phenotype (%)” value [5] was 8.9% and 21.29%, the “Total Cell Count” value [5] was 184 and 240 and the “Population Apoptotic (%)” value [6] was 15.79% and 45.16%. The “Population Fragmented Nuclei (%)” value [6] was 15.15% and 7.88%, the “Population Healthy Nuclei (%)” value [6] was 76.62% and 79.25% and the “Population Hoechst High Intensity Objects (%)” value [6] was 1.28% and 0%. The “Population Membrane Permeable-Phenotype (%)” value [6] was 3.39% and 4.71%, the “Population Mitochondria Different-Phenotype (%)” value [6] was 27.12% and 15.18% and the “Population Mitotic Cells (%)” value [6] was 84.21% and 54.84%. The “Population Normal (%)” value [6] was 98.72% and 100%, the “Population Pyknosed Nuclei (%)” value [6] was 8.23% and 12.86% and the “Population Tubulin-Different-Phenotype (%)” value [6] was 62.15% and 89.01%. For the same compound, the “Total Cell Count” value [6] was 234 and 241.

`Cl.c1ccc2c(c1)CCC[C@H]2Nc1nc2ccccc2[nH]1` was tested, and the “Population Apoptotic (%)” value [1] was 11.32% and 10.42%, the “Population Fragmented Nuclei (%)” value [1] was 9.36% and 5.1% and the “Population Healthy Nuclei (%)” value [1] was 64.53% and 70.41%. For the same compound, the “Population Hoechst High Intensity Objects (%)” value [1] was 0%, the “Population Membrane Permeable-Phenotype (%)” value [1] was 6.11% and 2.17% and the “Population Mitochondria Different-Phenotype (%)” value [1] was 6.87% and 9.42%. The “Population Mitotic Cells (%)” value [1] was 88.68% and 89.58%, the “Population Normal (%)” value [1] was 100% and the “Population Pyknosed Nuclei (%)” value [1] was 26.11% and 24.49%. The “Population Tubulin-Different-Phenotype (%)” value [1] was 18.32% and 18.12%, the “Total Cell Count” value [1] was 203 and 196 and the “Population Apoptotic (%)” value [2] was 5% and 13.89%. For the same compound, the “Population Fragmented Nuclei (%)” value [2] was 8.94% and 7.57%, the “Population Healthy Nuclei (%)” value [2] was 46.37% and 72.97% and the “Population Hoechst High Intensity Objects (%)” value [2] was 0%. The “Population Membrane Permeable-Phenotype (%)” value [2] was 8.43% and 2.96%, the “Population Mitochondria Different-Phenotype (%)” value [2] was 10.84% and 15.56% and the “Population Mitotic Cells (%)” value [2] was 95% and 86.11%. The “Population Normal (%)” value [2] was 100%, the “Population Pyknosed Nuclei (%)” value [2] was 44.69% and 19.46% and the “Population Tubulin-Different-Phenotype (%)” value [2] was 24.1% and 30.37%. The “Total Cell Count” value [2] was 179 and 185, the “Population Apoptotic (%)” value [3] was 11.36% and 6.25% and the “Population Fragmented Nuclei (%)” value [3] was 6.72% and 4.74%. The “Population Healthy Nuclei (%)” value [3] was 74.79% and 78.42%, the “Population Hoechst High Intensity Objects (%)” value [3] was 0% and the “Population Membrane Permeable-Phenotype (%)” value [3] was 4.49% and 2.01%. For the same compound, the “Population Mitochondria Different-Phenotype (%)” value [3] was 8.43% and 5.37%, the “Population Mitotic Cells (%)” value [3] was 88.64% and 93.75% and the “Population Normal (%)” value [3] was 100%. The “Population Pyknosed Nuclei (%)” value [3] was 18.49% and 16.84%, the “Population Tubulin-Different-Phenotype (%)” value [3] was 17.98% and 10.07% and the “Total Cell Count” value [3] was 238 and 190. The “Population Apoptotic (%)” value [4] was 6.56% and 11.11%, the “Population Fragmented Nuclei (%)” value [4] was 8.38% and 10.7% and the “Population Healthy Nuclei (%)” value [4] was 57.54% and 74.87%. For the same compound, the “Population Hoechst High Intensity Objects (%)” value [4] was 0%, the “Population Membrane Permeable-Phenotype (%)” value [4] was 2.91% and 1.43% and the “Population Mitochondria Different-Phenotype (%)” value [4] was 13.59% and 7.86%. For the same compound, the “Population Mitotic Cells (%)” value [4] was 93.44% and 88.89%, the “Population Normal (%)” value [4] was 100% and the “Population Pyknosed Nuclei (%)” value [4] was 34.08% and 14.44%. For the same compound, the “Population Tubulin-Different-Phenotype (%)” value [4] was 35.92% and 30.71%, the “Total Cell Count” value [4] was 179 and 187 and the “Population Apoptotic (%)” value [5] was 7.14% and 20%. The “Population Fragmented Nuclei (%)” value [5] was 7.17% and 4.5%, the “Population Healthy Nuclei (%)” value [5] was 87.25% and 88% and the “Population Hoechst High Intensity Objects (%)” value [5] was 0%. For the same compound, the “Population Membrane Permeable-Phenotype (%)” value [5] was 0.91% and 2.27%, the “Population Mitochondria Different-Phenotype (%)” value [5] was 9.13% and 3.98% and the “Population Mitotic Cells (%)” value [5] was 92.86% and 80%. The “Population Normal (%)” value [5] was 100%, the “Population Pyknosed Nuclei (%)” value [5] was 5.58% and 7.5% and the “Population Tubulin-Different-Phenotype (%)” value [5] was 5.48% and 13.64%. The “Total Cell Count” value [5] was 251 and 200, the “Population Apoptotic (%)” value [6] was 21.05% and 50% and the “Population Fragmented Nuclei (%)” value [6] was 12.39% and 11.11%. The “Population Healthy Nuclei (%)” value [6] was 78.9% and 84.44%, the “Population Hoechst High Intensity Objects (%)” value [6] was 0% and the “Population Membrane Permeable-Phenotype (%)” value [6] was 1.74% and 4.21%. For the same compound, the “Population Mitochondria Different-Phenotype (%)” value [6] was 6.4% and 3.68%, the “Population Mitotic Cells (%)” value [6] was 78.95% and 50% and the “Population Normal (%)” value [6] was 100%. For the same compound, the “Population Pyknosed Nuclei (%)” value [6] was 8.72% and 4.44%, the “Population Tubulin-Different-Phenotype (%)” value [6] was 19.19% and 32.11% and the “Total Cell Count” value [6] was 218 and 225.
